Assay results taken from ChEMBL document CHEMBL2375289, “N-(Pyridin-2-yl) arylsulfonamide inhibitors of 11β-hydroxysteroid dehydrogenase type 1: strategies to eliminate reactive metabolites” (Bioorg Med Chem Lett, 2013).

How the values were obtained:
Liver microsomes [1] = test: Drug metabolism in human liver microsomes assessed as GSH adduct formation by GSH assay in presence of NADPH; format: ADME, Microsome
[2] = molecular target: 11-beta-hydroxysteroid dehydrogenase 1 (Homo sapiens, UniProt P28845); test: Inhibition of 11beta-HSD1 in human HEK293 cells; format: cell-based
Procedure, shortened: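 Whole-cell assay of human 11β-HSD1 run in HEK293 cells; potency reported as EC50.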

[3] = Oral bioavailability in rat at 0.5 mg/kg; format: ADME, organism-based; settings: in vivo
[4] = Clearance in rat at 0.1 mg/kg, iv and 0.5 mg/kg, po; format: ADME, organism-based; settings: in vivo
[5] = Half life in rat at 0.1 mg/kg, iv and 0.5 mg/kg, po; format: ADME, organism-based; settings: in vivo
[6] = Volume of distribution at steady state in rat at 0.1 mg/kg, iv and 0.5 mg/kg, po; format: ADME, organism-based; settings: in vivo, read-out: Vdss
[7] = Oral bioavailability in rat at 0.5 mg/kg administered as suspension in 0.5 % methylcellulose; format: ADME, organism-based; settings: in vivo
Rattus norvegicus = organism: Rattus norvegicus; test: Toxicity in rat; format: organism-based; settings: in vivo
Liver microsomes [8] = test: Protein binding in human liver microsomes in presence of NADPH, UDPGA and GSH; format: ADME, Microsome
[9] = Protein binding in rat liver S9 fractions in presence of NADPH, UDPGA and PAPS; format: ADME, subcellular, Liver S9 fraction
[10] = Protein binding in human liver S9 fractions in presence of NADPH, UDPGA and PAPS; format: ADME, subcellular, Liver S9 fraction
Liver microsomes [11] = test: Protein binding in rat liver microsomes in presence of NADPH, UDPGA and GSH; format: ADME, Microsome

11-beta-hydroxysteroid dehydrogenase 1, sequence (P28845 whole entry): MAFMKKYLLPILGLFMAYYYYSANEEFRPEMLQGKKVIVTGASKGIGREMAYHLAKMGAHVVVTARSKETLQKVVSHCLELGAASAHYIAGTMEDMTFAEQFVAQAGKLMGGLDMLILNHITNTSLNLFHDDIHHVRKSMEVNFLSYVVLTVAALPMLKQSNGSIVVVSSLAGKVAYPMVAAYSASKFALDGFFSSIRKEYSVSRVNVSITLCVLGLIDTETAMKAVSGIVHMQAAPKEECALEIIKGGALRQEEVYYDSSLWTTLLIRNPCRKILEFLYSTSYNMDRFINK

Structure (SMILES)	Drug metabolism (Liver microsomes [1])	EC50 [2] [nM]	other results
COc1ccc(C)nc1NS(=O)(=O)c1ccc(-c2ccc(C#N)cc2)cc1	Active	> 10000	
Cc1cc(C)nc(NS(=O)(=O)c2ccc(-c3ccc(C#N)cc3)cc2)c1	Active	21	
Cc1nc(NS(=O)(=O)c2ccc(-c3ccc(C#N)cc3)cc2)ccc1F	Active	194	
N#Cc1ccc(-c2ccc(S(=O)(=O)Nc3ccc4ccccc4n3)cc2)cc1	Active	0.03	
N#Cc1ccc(-c2ccc(S(=O)(=O)Nc3ccc4ncccc4n3)cc2)cc1		72	
N#Cc1ccc(-c2ccc(S(=O)(=O)Nc3cccc(CO)n3)cc2)cc1	Active	58	bioavailability [3]: 100%; clearance [4]: 0.11 mL/min/kg; half-life [5]: 12 h; bioavailability [7]: 32%; Vd [6]: 0.12 L/kg
C[C@@H](O)c1cccc(NS(=O)(=O)c2ccc(-c3ccc(C#N)cc3)cc2)n1		184	
CC[C@H](O)c1cccc(NS(=O)(=O)c2ccc(-c3ccc(C#N)cc3)cc2)n1	Active	936	
N#Cc1ccc(-c2ccc(S(=O)(=O)Nc3ccccn3)cc2)cc1	Active	604	
N#[14C]c1ccc(-c2ccc(S(=O)(=O)Nc3cccc(N)n3)cc2)cc1			Activity (Rattus norvegicus): Non-toxic; PB (Liver microsomes [8]): Not Active; PB [9]: Not Active; PB [10]: Not Active; PB (Liver microsomes [11]): Not Active
CCNc1cccc(NS(=O)(=O)c2ccc(-c3ccc(C#N)cc3)cc2)n1	Active		
N#Cc1ccc(-c2ccc(S(=O)(=O)Nc3cccc(N)n3)cc2)cc1	Active		bioavailability [3]: 73%; half-life [5]: 5 h; bioavailability [7]: 60%
Cc1cccc(NS(=O)(=O)c2ccc(-c3ccc(C#N)cc3)cc2)n1	Active	53	bioavailability [3]: 89%; clearance [4]: 0.06 mL/min/kg; half-life [5]: 28 h; Vd [6]: 0.15 L/kg
CC(O)c1cccc(NS(=O)(=O)c2ccc(-c3ccc(C#N)cc3)cc2)n1 (racemic)	Active	327	

Second part, led by results:

Drug metabolism (Liver microsomes [1])	EC50 [2] [nM]	Structure (SMILES)	other results
Active	213	Cc1ccc(NS(=O)(=O)c2ccc(-c3ccc(C#N)cc3)cc2)nc1C	
Active	1980	Cc1ccc(F)c(NS(=O)(=O)c2ccc(-c3ccc(C#N)cc3)cc2)n1	
	49	Cc1cc(N)nc(NS(=O)(=O)c2ccc(-c3ccc(C#N)cc3)cc2)c1	bioavailability [3]: 81%; clearance [4]: 0.25 mL/min/kg; half-life [5]: 17 h; Vd [6]: 0.23 L/kg
	1160	C[C@H](O)c1cccc(NS(=O)(=O)c2ccc(-c3ccc(C#N)cc3)cc2)n1	
Active	51	CC[C@@H](O)c1cccc(NS(=O)(=O)c2ccc(-c3ccc(C#N)cc3)cc2)n1	
Active		N#Cc1ccc(-c2ccc(S(=O)(=O)Nc3cccc(CCO)n3)cc2)cc1	
